Jurkat viability: reduces viability or proliferation of Jurkat cells; 56,000 compounds, 1.2% hits; inhibition, % at 4 µM; Jurkat E6.1 viability, ATP luminescence, 48 h; AID 463;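 active means inhibition above the mean inhibition of all tested compounds plus 3 SD, cut at about 28% in these data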
M1 ag: activates the M1 muscarinic receptor; CHO-M1 cells, Fluo-4 calcium fluorescence, agonist mode; hits give high values; 64,000 compounds, 3% hits; AID 626; B-score at 10 µM;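 active means fluorescence rise, raw or as B-score row- and column-corrected plate score, outside the 99.7% band of its plate's samples, either direction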
DAT uptake mod: changed human dopamine transporter uptake under cocaine IC80; Q01959; LLC-PK1 hDAT cells, [14C]-dopamine uptake with cocaine IC80; actives deviate in either direction; B-score at 10 µM; 110,000 compounds, 1.3% hits; AID 449768;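 active means Z score or B-score, a plate-position-corrected score, falls beyond the plate's 99.7% confidence bounds, in either direction; inactive means both scores lie inside the 99.7% bounds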
D1 mod: allosterically modulates the human D1 dopamine receptor; P21728; HEK293 D1, CRE-luciferase, dopamine EC30 potentiation; actives deviate in either direction; B-score at 10 µM; 58,000 compounds, 5.9% hits; AID 641;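 active means luminescence count or its row- and column-corrected plate score outside the 99.7% band of the plate's sample wells, on either side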
M1 antag: antagonists of rat M1 muscarinic receptor; P08482; CHO-M1 cells, Fluo-4 calcium, ACh EC80 antagonist mode; hits give low values; B-score at 10 µM; 64,000 compounds, 3.4% hits; AID 628;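 active means calcium fluorescence response, raw or row-and-column corrected B-score, differing from the plate sample mean either way at a set confidence level, mostly lower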
Target sequence (P08482 whole entry, looked up): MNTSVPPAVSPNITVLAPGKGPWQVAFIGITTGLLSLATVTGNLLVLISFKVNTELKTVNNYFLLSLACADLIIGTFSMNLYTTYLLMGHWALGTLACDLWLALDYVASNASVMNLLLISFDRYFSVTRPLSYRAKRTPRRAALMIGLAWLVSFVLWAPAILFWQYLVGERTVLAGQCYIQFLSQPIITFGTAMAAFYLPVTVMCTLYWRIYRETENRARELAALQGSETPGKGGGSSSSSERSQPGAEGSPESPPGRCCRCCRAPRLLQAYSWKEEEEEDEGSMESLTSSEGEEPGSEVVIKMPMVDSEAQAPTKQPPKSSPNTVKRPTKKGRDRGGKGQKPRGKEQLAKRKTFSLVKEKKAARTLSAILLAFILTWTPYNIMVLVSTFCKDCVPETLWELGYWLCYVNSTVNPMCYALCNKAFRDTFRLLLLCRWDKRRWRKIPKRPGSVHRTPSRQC
HEK293 NFkB inh: inhibitors of the PMA/ionomycin-induced NF-kB reporter in HEK293 cells; 62,000 compounds, 0.21% hits; inhibition, % at 3 µM; AID 465; HEK-293 NF-kB luciferase reporter, luminescence;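 active means inhibition above the mean of all tested compounds plus 3 SD, cut at about 40% in these data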
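Signal: luciferase luminescence; Material: HEK-293 cells with stable firefly luciferase reporter driven by four HIV NF-kB elements; Probe or stimulus: PMA with ionomycin; Replication: tested once; Times: 1 h compound pretreatment, then 16 h stimulation at 37 °C, 5% CO2; Benchmarks: DMSO and 10 µM reference inhibitor; Evaluation: per-plate % inhibition versus controls.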
M1 ag confirm: confirmation of rat M1 muscarinic receptor agonists | shares compounds with M1 ag | CHO-M1 cells, Fluo-4 calcium fluorescence, agonist mode; actives lie on both sides | fluorescence change (max-min) at 10 µM | 1,700 compounds, 19% hits;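 active means fluorescence change differs from the solvent-only DMSO control mean at a set confidence level in both duplicate runs; inconclusive means differs from solvent-only control mean in just one of two runs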;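 further: an EC20 dose of acetylcholine follows compound addition during the same imaging run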
M4 ag counter: rat M4 muscarinic agonism, M1 counter-screen; 1,700 compounds, 9% hits; fluorescence change (max-min) at 10 µM; AID 1741; CHO M4/Gqi5 cells, Fluo-4 calcium fluorescence, agonist mode; actives lie on both sides; shares compounds with M1 ag;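 active means fluorescence change differing from the plate's solvent-only control wells at 99.7% confidence in both duplicates, whether higher or lower; inconclusive means differs from solvent controls in only one of two duplicates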
Large screens that a line does not name were inactive (follow-up assays come after a bar, where shown). Compounds with a hit are over-represented: about 7.6% of the library has one in this group of screens.

CC(C)(C)c1cccc(Oc2nn[nH]n2)c1	none (no result: Jurkat viability, M1 ag, D1 mod, M1 antag, HEK293 NFkB inh)
CCn1c(Cn2nnc(-c3ccccc3)n2)nnc1SCC(=O)Nc1ccccc1	none (no result: D1 mod)
COc1ccc(Nc2ncc3c(n2)CC(c2ccc(C)cc2)CC3=O)cc1 (stereo not drawn)	none (no result: Jurkat viability, M1 ag, D1 mod, M1 antag, HEK293 NFkB inh)
COc1ccc(S(=O)(=O)N2Cc3ccccc3CC2C(=O)Nc2ccc(O)cc2)cc1OC (stereo not drawn)	M1 ag 4.02 | M1 ag confirm inactive | M4 ag counter inactive
O=C(CSCc1nc2ccccc2[nH]1)N1CCN(c2cccc(Cl)c2)CC1	M1 ag 7.96 | M1 ag confirm inactive | M4 ag counter inactive
Cc1ccc(Nc2nc(N)nc(CSc3nncn3C)n2)cc1	none (no result: Jurkat viability, M1 ag, D1 mod, M1 antag, HEK293 NFkB inh)
Cn1c(C(=O)Nc2ccc3c(c2)OCCO3)cc2c(=O)n(C)c3ccccc3c21	M1 ag 4.58, D1 mod -4.53 | M1 ag confirm inactive | M4 ag counter inactive
Cc1cccc(C(CC(=O)N2CCCC2)c2ccccc2)c1O (stereo not drawn)	M1 ag 4.14 (no result: D1 mod) | M1 ag confirm inactive | M4 ag counter inactive
Nc1nc(CSCCO)nc(Nc2ccccc2)n1	none (no result: Jurkat viability, M1 ag, D1 mod, M1 antag, HEK293 NFkB inh)
Cc1nn(-c2ccccc2)c(C)c1C(=O)OCC(=O)c1c(N)n(CC(C)C)c(=O)n(C)c1=O	Jurkat viability 38, M1 ag 4.1 | M1 ag confirm inactive | M4 ag counter inactive
Cc1ccc(CSc2nnc(CC(=O)Nc3ccc(C)cc3)n2C)cc1	none (no result: Jurkat viability, M1 ag, D1 mod, M1 antag, HEK293 NFkB inh)
CCOc1ccccc1C(=O)NCC(=O)OCC(=O)N1C(C)CCCC1C (stereo not drawn)	M1 ag -2.6 | M1 ag confirm inconclusive | M4 ag counter -84
Cc1ccc(C)c(NC(=O)CSc2nc(C)cc(C)c2C#N)c1	none (no result: Jurkat viability, M1 ag, D1 mod, M1 antag, HEK293 NFkB inh)
COCCNC(=O)C1CC(=O)N(C2CCCCC2)C1 (stereo not drawn)	none
Cn1c(=O)c(NCCO)c2c3c(cccc31)C(=O)c1ccccc1-2	M1 ag 388, M1 antag -13 (no result: Jurkat viability) | M1 ag confirm 3131 | M4 ag counter 2588
CCCC(=O)Nc1ccc2c(c1)C(=O)NC2=O	none (no result: Jurkat viability, M1 ag, D1 mod, M1 antag, HEK293 NFkB inh)
CC(C)(C)c1cc(CNC2CS(=O)(=O)C[C@@H]2O)cc(C(C)(C)C)c1O (stereo partly drawn)	none
COc1ccc(C2C(C(=O)c3cccs3)=C(O)C(=O)N2c2nnc(C)s2)cc1OC (stereo not drawn)	M1 ag 68 | M1 ag confirm 96 | M4 ag counter inactive
CCNc1c2c3c(cccc3n(C)c1=O)C(=O)c1ccccc1-2	M1 ag 357, M1 antag -17 (no result: D1 mod) | M1 ag confirm 3230 | M4 ag counter 2794
O=C(O)c1c[nH]c2c(C(F)(F)F)cccc2c1=O	none (no result: Jurkat viability, M1 ag, D1 mod, M1 antag, HEK293 NFkB inh)
CCOC(=O)Cc1csc(NC(=O)c2ccc3c(c2)OCO3)n1	M1 ag -2.3 | M1 ag confirm inactive | M4 ag counter inconclusive
COc1cc2c(=O)n(CCCN3CCOCC3)c(=S)[nH]c2c(OC)c1OC	none
NC(=O)C1CCN(c2nc(-c3ccccc3)nc3c2oc2ccccc23)CC1	none
CCOP(=O)(c1ccc(N(C)C)cc1)C(O)c1c(Cl)cccc1Cl (stereo not drawn)	M1 ag 8.03 | M1 ag confirm inconclusive | M4 ag counter inactive
CCOc1ncccc1C(=O)Nc1cccc(C(=O)Nc2cccc(S(=O)(=O)CCO)c2)c1	M1 ag 10 | M1 ag confirm inactive | M4 ag counter inactive
O=C(CSc1nnnn1C1CC2CCC1C2)Nc1ccnc2ccccc12 (stereo not drawn)	Jurkat viability 100, M1 ag 19, M1 antag -2.1, HEK293 NFkB inh 58 | M1 ag confirm inactive | M4 ag counter inactive
COCCCn1c(=N)c(C(=O)NCc2ccc3c(c2)OCO3)cc2c(=O)n3ccccc3nc21	none
O=C(NCCc1cn2ccsc2n1)C1CCCCC1	none

Assay outcomes (PubChem)
